In the RNAGym collection of RNA variant scans (doi:10.1126/science.aae0568):
Variants at the floor of the assay were thinned out.

B1: tRNA (parent)
chain: GUUCCGUUGGCGUAAUGGUAACGCGUCUCCCUCCUAAGGAGAAGACUGCGGGUUCGAGUCCCGUACGGAACG

Variants of: B1
Assay: yeast fitness relative to wild type (ratio to wild type); higher = fitter; tRNA-Arg(CCU), competitive growth, 37 C, YPD
Procedure, shortened: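 Start and end populations of a pooled competition were compared by 100-nucleotide paired-end sequencing of gene amplicons. The Saccharomyces cerevisiae strains carried tRNA-Arg(CCU) gene variants at the native genomic locus, synthesised with a 3% per-site mutation rate at 69 sites, and competed in YPD at 37°C for 24 hours in six parallel replicates. Darwinian fitness relative to wild type was based on the change in genotype frequencies. Genotypes required ≥ 100 starting reads, and estimates < 0.5 were set to 0.5.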

Variant	yeast fitness
GUUCCGUUGGCGUAAUGGUAACGCCUCUCCCUCCUAAGGAGAAGACUGUGGGUUCGAGUCCCGUACGGAACG [G25C C49U]	1.01
GUUCCGUUGGCGUAAUGGUAACGCCUCUCGCUUCUAAGGAGAAGGCGGCCGGUUCGAGUCCCAUACGGAACG [G25C C30G C33U A45G U47G G50C G63A]	≤ 0.5
GUUCCGUUGGCGUAAUGGUAACGCCUCUACCUCCUAAGGAGAAGACUGCGGAUUCGAGUCCCGUACAGAACG [G25C C29A G52A G67A]	≤ 0.5
GUUCCGUUGGCGUAAUGGUAACGCCUCUCCUUCCUAAGGAGAAGACUGCGGGUUCGAGUCCCGUACGGAACG [G25C C31U]	0.87
GUUCCGUUGGCGUAAUGGUAACGCCUCUCCCUUCUAAGGAGAAGACUGCCGGUUCGAGUCCCGUACGGAACG [G25C C33U G50C]	≤ 0.5
GUUCCGUUGGCGUAAUGGUAACGCCUCUCCGUCCUAAGGAGAAGACUGCGCGUUCGAGUCCCGUACGGAACG [G25C C31G G51C]	≤ 0.5
GUUCCGUUGGCGUAAUGGUAACGCCUCUCCCUCCUAAGGAGAAGACUGUGGGUUCGAGUCCCGUACUCUACG [G25C C49U G67U G68C A69U]	≤ 0.5
GUUCCGUUGGCGUAAUGGUAACGCCUCUCCUUCCUAAGGAGAAGACUGCGGGCUCGAGUCCCGUACGGAACG [G25C C31U U53C]	0.633
GUUCCGUUGGCGUAAUGGUAACGCCUCUGCCUCCUAAGGAGAAGACUGCGGGUUCGAGUGCCGUACGGAACG [G25C C29G C60G]	≤ 0.5
GUUCCGUUGGCGUAAUGGUAACGCCUCUCCUUCCUAAGGAGAAGACUGCGGGUUCAAGUCCCGUACGGAACG [G25C C31U G56A]	0.616
GUUCCGUUGGCGUAAUGGUAACGCCUCUCCUUCCUAAGGAGAAGACUGCGGGUUCGAGUCCCGUACGUAACG [G25C C31U G68U]	0.587
GUUCCGUUGGCGUAAUGGUAACGCCUCUCGCUCCUAAGGAGAAGACUGCGGGUUCGAGUCCCGUACGGAACG [G25C C30G]	0.582
GUUCCGUUGGCGUAAUGGUAACGCCUCUCUCUCCUAAGGAGAAGACUGCGGGUUCGAGUCCCGUACGGAACG [G25C C30U]	0.669
GUUCCGUUGGCGUAAUGGUAACGCCUCUCCCUCCUAAGGAGAAGACUGCGGGUUCGAGUCCUGUACGGAACG [G25C C62U]	0.999
GUUCCGUUGGCGUAAUGGUAACGCCUCUCCCUCCUAAGGAGAAGACUGCGGGUUCGAGUCCAGUACGGAACG [G25C C62A]	0.845
GUUCCGUUGGCGUAAUGGUAACGCCUCUCCCUGCUAAGGAGAAGACUGCGGGUUCGAGUCCCGUACGGAACG [G25C C33G]	0.662
GUUCCGUUGGCGUAAUGGUAACGCCUCUCCCUACUAAGGAGAAGACUGCGGGUUCGAGUCCCGUACGGAACG [G25C C33A]	0.758
GUUCCGUUGGCGUAAUGGUAACGCCUCUGCCUCCUAAGGAGAAGAGUGCGGGUUCGAGUCCCGUACGGAACG [G25C C29G C46G]	≤ 0.5
GUUCCGUUGGCGUAAUGGUAACGCCUCUCCCUCUUCAGGAAAAGACUGGGGGUUCGAGUCCCGUACGGAACG [G25C C34U A36C G41A C49G]	≤ 0.5

Variant	yeast fitness
GUUCCGUUGGCGUAAUGGUAACGCCUCUUCCUCCUAAGGAGUAGACUGCGGGUUCGAGUCCCGUACGGAACG [G25C C29U A42U]	0.664
GUUCCGUUGGCGUAAUGGUAACGCCUCUGCCUCCUAAGGAGAAGACUGCGGAUUCGAGUCCCGUACGGUACG [G25C C29G G52A A69U]	≤ 0.5
GUUCCGUUGGCGUAAUGGUAACGCCUCUCCCUCUUAAGGAGAAGCCUGCGGGUUCGAGUCCCGUACGGAACG [G25C C34U A45C]	0.54
GUUCCGUUGGCGUAAUGGUAACGCCUCUCCCUCCUAAGGAGAAGAGUGCGGGUUCGAGUCCCGUACGGAACG [G25C C46G]	0.938
GUUCCGUUGGCGUAAUGGUAACGCCUCUCCCUCCUAAGGAGAAGAUUGCGGGUUCGAGUCCCGUACGGAACG [G25C C46U]	1.06
GUUCCGUUGGCGUAAUGGUAACGCCUCUCGCUCCUAAGGAGAAGACUGCGGGUUCGAGUUCCGUACGGAACG [G25C C30G C60U]	≤ 0.5
GUUCCGUUGGCGUAAUGGUAACGCCUCUCCCUCCUAAGGAGAAGACUGCGGGUUCGAGUCUCGUAUGGAACG [G25C C61U C66U]	0.652
GUUCCGUUGGCGUAAUGGUAACGCCUUUCCCUCCUAAGGAGAAGACUGCGGGUUCGAGUCCCGUACGGAACG [G25C C27U]	0.773
GUUCCGUUGGCGUAAUGGUAACGCCUCUCCGUCGUAAGGAGAAGACUGCGGGUUCGAGUCUCGUACGGUACG [G25C C31G C34G C61U A69U]	≤ 0.5
GUUCCGUUGGCGUAAUGGUAACGCCUCUUCCUACUAAGGAGAAGACUGGGGGUUCGAGUCCCGUACGGAACG [G25C C29U C33A C49G]	0.714
GUUCCGUUGGCGUAAUGGUAACGCCUCUCCCUCCUAAGGAGAAGAAUGCGGGUUCGAAUCCCGUACGGAACG [G25C C46A G58A]	≤ 0.5
GUUCCGUUGGCGUAAUGGUAACGCCUCUCCUUCCCAAGGAGAAGACUGCGGGUUCGAGUCCCGUACGGAACG [G25C C31U U35C]	0.53
GUUCCGUUGGCGUAAUGGUAACGCCUCUCCCUCCUAAGGAGAAGACUGCGGGUUCGAGUCCGGUAGUGAACG [G25C C62G C66G G67U]	≤ 0.5
GUUCCGUUGGCGUAAUGGUAACGCCUCUCCCUCCUAAGGAGAAGAUUGCAGGUUCGAGUCCCGUAUGGAACG [G25C C46U G50A C66U]	0.716
GUUCCGUUGGCGUAAUGGUAACGCCUCUCCCUCCUAAGGAGAAGAGUGCGGGUUCGAGUCCCGGACGGAACG [G25C C46G U64G]	≤ 0.5
GUUCCGUUGGCGUAAUGGUAACGCCUCUCGCGCCUAAGGAGCAGACUGUGGGUUCGAGUCCCGUACGGAACG [G25C C30G U32G A42C C49U]	0.543
GUUCCGUUGGCGUAAUGGUAACGCCUCUCCCUACUAAGGAGAAGACUGCGGGUUCGUGUCCCGUACGGAACG [G25C C33A A57U]	0.718
GUUCCGUUGGCGUAAUGGUAACGCCUCUCCCUACUAAGGAGAUGACUGCGGGUUCGUGUCCCGUACGGUACG [G25C C33A A43U A57U A69U]	≤ 0.5
GUUCCGUUGGCGUAAUGGUAACGCCUCUCCCUCCUAAGGAGAAGAGUGUGGGUUCGAGUCCCGGACGGAACG [G25C C46G C49U U64G]	≤ 0.5
